Reference: ChEMBL document CHEMBL1149671, “Enantiopure five-membered cyclicdiamine derivatives as potent and selective inhibitors of factor Xa. Improving in vitro metabolic stability via core modifications” (Bioorg Med Chem Lett, 2007)
Each block holds one molecule with its values, some of them ahead of it.

Experiments:
[1] = Clearance in dog at 0.5 mg/kg, iv; format: ADME, organism-based, Canis lupus familiaris; design: dose 0.5 mg/kg, route intravenous; settings: in vivo
Outline: (§1)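 Dogs. Intravenous dose 0.5 mg/kg, used for clearance (L/kg/h), steady-state volume of distribution (L/kg) and iv half-life.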

[2] = Bioavailability in dog at 0.2 mg/kg, po; format: ADME, organism-based, Canis lupus familiaris; settings: in vivo; outline: as §1
[3] = Metabolic stability in human liver microsomes after 10 mins; format: ADME, Microsome; settings: read-out: Stability
Outline: (§2)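 Human liver microsomes, 10-min incubation. Metabolic stability given as % compound remaining. Microsomal intrinsic clearance rate (nmol/min/mg) is based on the % remaining after 10 min.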

[4] = system: Liver microsomes; test: Metabolic stability in human liver microsomes assessed as microsomal intrinsic clearance rate; format: ADME, Microsome; outline: as §2
[5] = Volume of distribution at steady state in dog at 0.5 mg/kg, iv; format: ADME, organism-based, Canis lupus familiaris; design: dose 0.5 mg/kg, route intravenous; settings: in vivo, read-out: Vdss; outline: as §1
[6] = Half life in dog at 0.5 mg/kg, iv; format: ADME, organism-based, Canis lupus familiaris; design: dose 0.5 mg/kg, route intravenous; settings: in vivo; outline: as §1
[7] = Half life in dog at 0.2 mg/kg, po; format: ADME, organism-based, Canis lupus familiaris; design: dose 0.2 mg/kg, route oral; settings: in vivo
[8] = Permeability across Caco-2 cells; format: ADME, cell-based; settings: human, read-out: permeability
[9] = molecular target: Coagulation factor X (Homo sapiens, UniProt P00742); test: Inhibition of human factor 10a
[10] = Cytotoxicity against HEK cells; format: cell-based; settings: Homo sapiens, HEK293
[11] = molecular target: Plasminogen (Homo sapiens, UniProt P00747); test: Inhibition of human Plasmin
[12] = molecular target: Plasma kallikrein (Homo sapiens, UniProt P03952); test: Inhibition of human plasma kallikrein; format: cell-free
[13] = molecular target: Trypsin (Homo sapiens, UniProt P07477+P07478+P35030); test: Inhibition of human trypsin; format: protein assay
[14] = Inhibition of human chymotrypsin
[15] = molecular target: Urokinase-type plasminogen activator (Homo sapiens, UniProt P00749); test: Inhibition of human urokinase
[16] = molecular target: Vitamin K-dependent protein C (Homo sapiens, UniProt P04070); test: Inhibition of human activated protein C
[17] = molecular target: T1, Coagulation factor VII (Homo sapiens, UniProt P08709); test: Inhibition of human factor 7a
T1 sequence (P08709 whole entry): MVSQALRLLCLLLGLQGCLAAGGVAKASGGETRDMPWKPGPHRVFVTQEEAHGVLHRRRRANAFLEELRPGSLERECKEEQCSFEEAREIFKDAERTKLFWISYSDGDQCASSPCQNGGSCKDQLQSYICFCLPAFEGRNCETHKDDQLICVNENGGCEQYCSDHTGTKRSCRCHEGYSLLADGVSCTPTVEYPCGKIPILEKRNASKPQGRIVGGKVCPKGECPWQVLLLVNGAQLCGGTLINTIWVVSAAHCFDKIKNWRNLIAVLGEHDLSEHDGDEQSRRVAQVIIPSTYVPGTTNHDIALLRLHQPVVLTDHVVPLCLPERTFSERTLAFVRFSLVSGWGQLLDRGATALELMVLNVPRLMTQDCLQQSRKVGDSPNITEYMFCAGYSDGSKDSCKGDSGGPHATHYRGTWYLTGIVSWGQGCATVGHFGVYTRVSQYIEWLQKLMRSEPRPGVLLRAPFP

[18] = molecular target: Tissue-type plasminogen activator (Homo sapiens, UniProt P00750); test: Inhibition of human tissue plasminogen activator
[19] = molecular target: Prothrombin (Homo sapiens, UniProt P00734); test: Inhibition of human thrombin
[20] = molecular target: Coagulation factor XI (Homo sapiens, UniProt P03951); test: Inhibition of human factor 11a
Sequence of Coagulation factor XI (P03951 19-387 limits assumed): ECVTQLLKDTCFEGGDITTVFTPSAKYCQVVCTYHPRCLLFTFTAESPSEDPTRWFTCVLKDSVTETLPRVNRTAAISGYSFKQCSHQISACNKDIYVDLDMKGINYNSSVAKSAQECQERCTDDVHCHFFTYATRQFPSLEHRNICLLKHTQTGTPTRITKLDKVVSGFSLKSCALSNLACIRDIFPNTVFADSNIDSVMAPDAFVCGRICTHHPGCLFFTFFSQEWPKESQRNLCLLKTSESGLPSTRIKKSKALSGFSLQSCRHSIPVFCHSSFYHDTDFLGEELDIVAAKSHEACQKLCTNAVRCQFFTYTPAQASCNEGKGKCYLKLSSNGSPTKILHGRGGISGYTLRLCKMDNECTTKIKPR
Sequence of Coagulation factor XI (P03951 388-625 limits assumed): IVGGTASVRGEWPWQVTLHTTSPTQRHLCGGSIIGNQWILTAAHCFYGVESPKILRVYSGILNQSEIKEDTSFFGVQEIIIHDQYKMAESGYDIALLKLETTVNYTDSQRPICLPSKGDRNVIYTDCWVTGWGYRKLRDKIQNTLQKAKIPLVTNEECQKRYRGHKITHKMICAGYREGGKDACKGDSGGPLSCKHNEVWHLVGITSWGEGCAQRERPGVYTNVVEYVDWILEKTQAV

Sequence of Coagulation factor X (P00742 41-179 limits assumed): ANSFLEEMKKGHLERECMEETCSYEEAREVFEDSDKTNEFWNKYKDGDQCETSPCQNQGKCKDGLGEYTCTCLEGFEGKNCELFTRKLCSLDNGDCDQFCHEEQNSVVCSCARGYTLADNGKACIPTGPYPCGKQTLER
Sequence of Coagulation factor X (P00742 235-488 limits assumed): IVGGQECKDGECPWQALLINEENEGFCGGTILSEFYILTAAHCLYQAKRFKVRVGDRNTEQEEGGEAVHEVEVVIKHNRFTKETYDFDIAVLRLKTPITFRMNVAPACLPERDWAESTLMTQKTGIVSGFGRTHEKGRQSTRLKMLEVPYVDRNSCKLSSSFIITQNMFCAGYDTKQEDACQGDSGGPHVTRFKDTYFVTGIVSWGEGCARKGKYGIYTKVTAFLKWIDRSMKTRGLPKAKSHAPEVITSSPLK
Sequence of Plasminogen (P00747 97-580 limits assumed): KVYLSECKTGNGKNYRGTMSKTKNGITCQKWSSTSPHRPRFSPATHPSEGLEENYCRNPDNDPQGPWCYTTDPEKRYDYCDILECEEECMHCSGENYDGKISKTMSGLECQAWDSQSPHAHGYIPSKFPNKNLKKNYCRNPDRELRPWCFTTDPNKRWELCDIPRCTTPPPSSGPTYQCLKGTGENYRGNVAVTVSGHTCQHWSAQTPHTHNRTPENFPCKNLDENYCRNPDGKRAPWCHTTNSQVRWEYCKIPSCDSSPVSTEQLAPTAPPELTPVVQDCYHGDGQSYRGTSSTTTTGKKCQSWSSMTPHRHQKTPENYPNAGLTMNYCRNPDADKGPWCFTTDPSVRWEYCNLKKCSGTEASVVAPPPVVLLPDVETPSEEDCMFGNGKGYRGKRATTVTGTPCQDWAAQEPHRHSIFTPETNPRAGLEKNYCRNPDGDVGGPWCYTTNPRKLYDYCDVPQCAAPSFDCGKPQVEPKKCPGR
Sequence of Plasminogen (P00747 581-810 limits assumed): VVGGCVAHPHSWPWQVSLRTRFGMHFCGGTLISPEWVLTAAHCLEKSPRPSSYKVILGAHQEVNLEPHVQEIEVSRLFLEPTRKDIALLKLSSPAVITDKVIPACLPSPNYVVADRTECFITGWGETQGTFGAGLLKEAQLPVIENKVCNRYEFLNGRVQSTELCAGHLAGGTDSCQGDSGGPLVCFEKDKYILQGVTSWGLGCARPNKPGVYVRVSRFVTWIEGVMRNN
Sequence of Vitamin K-dependent protein C (P04070 43-197 limits assumed): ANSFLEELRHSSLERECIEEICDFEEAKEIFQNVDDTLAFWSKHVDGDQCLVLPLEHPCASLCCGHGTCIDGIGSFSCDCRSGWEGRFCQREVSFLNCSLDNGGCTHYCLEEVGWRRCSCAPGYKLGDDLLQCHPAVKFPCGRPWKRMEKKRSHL
Sequence of Vitamin K-dependent protein C (P04070 212-461 limits assumed): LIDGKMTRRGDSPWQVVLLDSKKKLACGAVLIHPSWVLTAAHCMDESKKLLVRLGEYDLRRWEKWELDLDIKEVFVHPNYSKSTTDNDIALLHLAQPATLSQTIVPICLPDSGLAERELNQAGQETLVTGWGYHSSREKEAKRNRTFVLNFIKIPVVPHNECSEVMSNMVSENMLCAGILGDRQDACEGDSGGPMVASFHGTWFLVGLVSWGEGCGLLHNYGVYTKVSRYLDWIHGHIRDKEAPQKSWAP
Sequence of Tissue-type plasminogen activator (P00750 whole entry): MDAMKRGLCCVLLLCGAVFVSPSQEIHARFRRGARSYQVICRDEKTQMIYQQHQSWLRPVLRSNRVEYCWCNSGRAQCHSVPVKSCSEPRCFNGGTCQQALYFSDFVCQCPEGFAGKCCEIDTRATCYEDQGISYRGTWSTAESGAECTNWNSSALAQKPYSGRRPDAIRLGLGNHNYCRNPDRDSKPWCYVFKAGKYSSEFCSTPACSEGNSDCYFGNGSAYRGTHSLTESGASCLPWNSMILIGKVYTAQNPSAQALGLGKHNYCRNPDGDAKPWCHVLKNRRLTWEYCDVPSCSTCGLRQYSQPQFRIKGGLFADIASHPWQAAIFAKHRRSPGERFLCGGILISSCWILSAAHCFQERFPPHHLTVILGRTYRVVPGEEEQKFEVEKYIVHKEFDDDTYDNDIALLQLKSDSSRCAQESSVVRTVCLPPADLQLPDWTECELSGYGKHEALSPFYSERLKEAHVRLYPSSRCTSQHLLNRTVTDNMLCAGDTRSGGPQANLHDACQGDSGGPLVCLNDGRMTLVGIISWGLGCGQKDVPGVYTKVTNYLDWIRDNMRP
Sequence of Plasma kallikrein (P03952 20-390 limits assumed): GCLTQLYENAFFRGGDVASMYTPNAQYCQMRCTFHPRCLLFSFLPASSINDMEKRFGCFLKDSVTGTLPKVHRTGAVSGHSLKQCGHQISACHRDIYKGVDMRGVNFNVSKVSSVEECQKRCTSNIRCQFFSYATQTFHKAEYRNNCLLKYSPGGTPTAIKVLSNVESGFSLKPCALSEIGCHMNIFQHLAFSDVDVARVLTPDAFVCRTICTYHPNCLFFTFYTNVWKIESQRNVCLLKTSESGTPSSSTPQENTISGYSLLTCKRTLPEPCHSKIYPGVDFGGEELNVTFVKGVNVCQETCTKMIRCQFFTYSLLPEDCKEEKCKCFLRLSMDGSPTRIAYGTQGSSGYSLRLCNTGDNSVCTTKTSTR
Sequence of Plasma kallikrein (P03952 391-638 limits assumed): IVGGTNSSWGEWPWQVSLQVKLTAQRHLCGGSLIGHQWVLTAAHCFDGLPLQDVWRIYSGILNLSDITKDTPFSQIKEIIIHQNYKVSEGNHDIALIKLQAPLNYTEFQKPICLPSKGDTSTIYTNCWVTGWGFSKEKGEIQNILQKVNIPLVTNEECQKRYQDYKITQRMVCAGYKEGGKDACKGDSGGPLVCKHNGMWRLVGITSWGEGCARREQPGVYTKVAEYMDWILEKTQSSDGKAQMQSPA

clearance [1]: 11.7 mL/min/kg
bioavailability [2]: 60%
remaining at 10 min [3]: 79%
clearance [4]: 0.063 nmol/min/mg
Vd [5]: 0.8 L/kg
half-life [6]: 42 min
half-life [7]: 42 min
Papp [8]: 9.2 ×10⁻⁶ cm/s
SMILES: O=C(N[C@H]1CCC[C@H]1NC(=O)c1ccc(Cl)s1)c1ccc(-n2ccccc2=O)cc1

SMILES: O=C(N[C@H]1CN(C(=O)C2CC2)C[C@H]1NC(=O)c1ccc(Cl)s1)c1ccc(-n2ccccc2=O)cc1
Ki [9]: 2.1 nM
IC50 [10]: > 100000 nM

SMILES: O=C(N[C@H]1CN(C(=O)c2ccccc2)C[C@H]1NC(=O)c1ccc(Cl)s1)c1ccc(-n2ccccc2=O)cc1
Ki [9]: 2.2 nM
IC50 [10]: > 100000 nM

SMILES: COCC(=O)N1C[C@H](NC(=O)c2ccc(-n3ccccc3=O)cc2)[C@H](NC(=O)c2ccc(Cl)s2)C1
Ki [9]: 0.36 nM
IC50 [10]: > 100000 nM

SMILES: COCCOC(=O)N1C[C@H](NC(=O)c2ccc(-n3ccccc3=O)cc2)[C@H](NC(=O)c2ccc(Cl)s2)C1
Ki [9]: 0.93 nM
IC50 [10]: > 100000 nM

SMILES: CS(=O)(=O)N1C[C@H](NC(=O)c2ccc(-n3ccccc3=O)cc2)[C@H](NC(=O)c2ccc(Cl)s2)C1
Ki [9]: 0.44 nM
IC50 [10]: > 100000 nM
CL [4]: 0 nmol/mg/min

SMILES: CC(C)S(=O)(=O)N1C[C@H](NC(=O)c2ccc(-n3ccccc3=O)cc2)[C@H](NC(=O)c2ccc(Cl)s2)C1
Ki [9]: 1.7 nM
IC50 [10]: > 100000 nM

SMILES: CN(C)C(=O)N1C[C@H](NC(=O)c2ccc(-n3ccccc3=O)cc2)[C@H](NC(=O)c2ccc(Cl)s2)C1
Ki [9]: 0.56 nM
IC50 [10]: > 100000 nM
CL [4]: 0 nmol/mg/min

Ki [9]: 0.21 nM
SMILES: O=C(N[C@@H]1Cc2ccccc2[C@@H]1NC(=O)c1ccc2c(Cl)c[nH]c2c1)c1ccc(-n2ccccc2=O)cc1

Ki [9]: 230 nM
SMILES: O=C(N[C@@H]1Cc2ccccc2[C@@H]1NC(=O)c1ccc(Cl)s1)c1ccc(-n2ccccc2=O)cc1

Ki [9]: 27 nM
SMILES: O=C(N[C@H]1Cc2ccccc2[C@H]1NC(=O)c1ccc(Cl)s1)c1ccc(-n2ccccc2=O)cc1

Ki [9]: 10900 nM
SMILES: O=C(N[C@@H]1c2ccccc2C[C@@H]1NC(=O)c1ccc(Cl)s1)c1ccc(-n2ccccc2=O)cc1

Ki [9]: 1 nM
SMILES: O=C(N[C@@H]1Cc2ccccc2[C@@H]1NC(=O)c1ccc(-n2ccccc2=O)cc1)c1ccc2c(Cl)c[nH]c2c1

Ki [9]: 0.53 nM
SMILES: COC(=O)[C@H]1C[C@H](NC(=O)c2ccc(-n3ccccc3=O)cc2)[C@H](NC(=O)c2ccc(Cl)s2)C1

Ki [11]: > 22000 nM
Ki [9]: 0.56 nM
Ki [12]: > 10800 nM
Ki [13]: > 5000 nM
Ki [14]: > 20000 nM
remaining at 10 min [3]: 100%
Ki [15]: > 14000 nM
Ki [16]: > 21000 nM
Ki [17]: > 11000 nM
Ki [18]: > 21000 nM
SMILES: O=C(N[C@H]1C[C@H](CO)C[C@H]1NC(=O)c1ccc(Cl)s1)c1ccc(-n2ccccc2=O)cc1

Ki [9]: 2.1 nM
SMILES: CN(C)C(=O)[C@H]1C[C@H](NC(=O)c2ccc(-n3ccccc3=O)cc2)[C@H](NC(=O)c2ccc(Cl)s2)C1

clearance [1]: 26.7 mL/min/kg
Ki [11]: > 22000 nM
bioavailability [2]: 97%
Ki [9]: 2.6 nM
Ki [19]: > 12000 nM
Ki [13]: > 5000 nM
Ki [14]: > 20000 nM
Ki [20]: > 11000 nM
CL [4]: 0.031 nmol/mg/min
Ki [15]: > 14000 nM
Vd [5]: 1 L/kg
half-life [6]: 72 min
Ki [16]: > 21000 nM
Ki [17]: > 11000 nM
Ki [18]: > 21000 nM
half-life [7]: 72 min
SMILES: O=C(N[C@H]1COC[C@H]1NC(=O)c1ccc(Cl)s1)c1ccc(-n2ccccc2=O)cc1

Ki [9]: 2.6 nM
SMILES: O=C(N[C@H]1COC[C@H]1NC(=O)c1ccc2c(Cl)c[nH]c2c1)c1ccc(-n2ccccc2=O)cc1

SMILES: O=C(N[C@H]1CNC[C@H]1NC(=O)c1ccc(Cl)s1)c1ccc(-n2ccccc2=O)cc1
Ki [9]: 9.5 nM
IC50 [10]: > 100000 nM
CL [4]: 0 nmol/mg/min

Ki [9]: 18 nM
SMILES: O=C(N[C@H]1CNC[C@H]1NC(=O)c1ccc2c(Cl)c[nH]c2c1)c1ccc(-n2ccccc2=O)cc1
